From ChEMBL document CHEMBL4513216, “Probing the Open Global Health Chemical Diversity Library for Multistage-Active Starting Points for Next-Generation Antimalarials” (ACS Infect Dis, 2020) come the findings set out here.

Molecules are shown by their SMILES.

The data set is described as follows: Toxicity liver stage against HepG2, at 10uM. Also on record: test concentration 10 uM, cell line HepG2-A16-CD81EGFP. It counts as cell-based. Conditions: human, HepG2-A16-CD81EGFP cells; read-out: INHIBITION
The gist of the method:
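Uninfected HepG2-A16-CD81EGFP cells, 3 × 10^3 per well, 1536-well, plated on prespotted compound at 10 μM final, parasite-free screening media added to match infected plates; puromycin 10 μM positive, DMSO 0.5% negative; run in parallel with 48 h PbLuc assay at 37 °C, 5% CO2; viability by CellTiter-Glo luminescence, normalized to controls.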
Turning to `Cn1cncc1-c1nnc([C@H]2CCN(Cc3ccc(CO)o3)C2)o1`, the cytotoxicity at 10 µM was -4.09%. Take `CC1(C)[C@H](Cc2cc(CN3CCCCC3)on2)C[C@@H]1NS(C)(=O)=O`: the cytotoxicity at 10 µM is 1.12%.

For the compound `CC1CCN(C[C@H]2CN3CC[C@H]2C[C@@H]3CNC(=O)c2ccco2)CC1`, the cytotoxicity at 10 µM was -1.55%.

As to `COC(=O)[C@@H]1CN(C(=O)Nc2ccccc2)CCN1C(C)=O`, the cytotoxicity at 10 µM was found to be 4.23%. Then `CCCOC(=O)c1ccc(-c2ccc(/C=C3\C(=O)NC(=N)N3C)o2)cc1`, with 2.91%; and `O=C1CC(c2cccnc2)c2c(c(C(=O)O)cn2-c2cccc(F)c2)N1` (configuration not stated), with -0.585%.

Regarding `COc1ccc2c(c1)c(C(=O)Nc1cc(C)n(C)n1)cn2C(C)C`, the cytotoxicity at 10 µM was -1.33%. Next, `COC(=O)CNC(=O)c1nc(Cl)sc1C(C)C`: 1.34%; `COc1ccccc1C(=O)Nc1nc2c(s1)CN(S(=O)(=O)C1CC1)CC2`: -11.7%. Next, `O=C(NCCOc1ccccc1)NCC(O)c1cccs1` (configuration not stated): -7.83%. Then `CCOc1ccc(S(=O)(=O)N(CCOC)Cc2ccoc2)cc1F`, with 8.31%; and `O=C(C1CCOCC1)N1CCC2(CCNCC2)C1`, with 3.41%; and `Cn1nc(CN2CCCC2)c2c1CN(C(=O)c1ccc[nH]1)CC2`, with 6.86%. Take `CC(=O)c1ccc(NC(=O)N[C@H](C(=O)O)C(C)C)cc1`: the cytotoxicity at 10 µM is -14.8%. Next, `CC(C)(C)C(=O)N1CCC2(COCc3cnc(N4CCOCC4)nc32)C1` (configuration not stated): -14.2%; `O=C(NCCC(O)c1ccccc1)c1ccco1` (configuration not stated): -0.749%. For `Cc1cc(C(F)(F)F)n2nc(C3CCN(S(C)(=O)=O)CC3)cc2n1`, the cytotoxicity at 10 µM was found to be 0.065%. With `CCN(CC)CCCNCc1cc2cc(C)cc(C)c2[nH]c1=O`, the cytotoxicity at 10 µM came to 7.63%. Then `CCc1n[nH]c(C(=O)NCCn2ccc(C)n2)c1C`, with 8.58%; and `CS(=O)(=O)N1CCCC1c1cccc(Nc2nccs2)n1` (configuration not stated), with -33.4%. Next, `Cc1ncc(CNC(=O)Cc2ccsc2)c(C2CCCN2C)n1` (configuration not stated): -1.25%; `CN1CC(c2cc(O)nc(NCc3ccc(Cl)cc3)n2)CC1=O` (configuration not stated): -9.54%.

For the compound `CCCC(NC(=O)c1cc(C2CC2)[nH]n1)c1nnc2ccccn12` (configuration not stated), the cytotoxicity at 10 µM was determined as 0.11%. Regarding `Oc1cccc(CNCc2ccc(-n3cncn3)nc2)c1`, the cytotoxicity at 10 µM came out at 4.01%. Then `COc1ccc(-c2noc(C3=NN(C)C(=O)CC3)n2)cc1OC`, with -0.51%; and `CCc1cccc(C)c1NC(=O)NCCCN(CC)S(C)(=O)=O`, with 4.87%. Regarding `CS(=O)(=O)C1(CNCc2cccc(-n3cccn3)c2)CCOCC1`, the cytotoxicity at 10 µM is -141%. Next, `Cn1cnc(S(=O)(=O)N2CCCc3cc(F)cc(F)c32)c1Cl`: -0.767%; `O=C(NCc1nncn1C1CC1)c1ccccc1Oc1cccnc1`: -4.97%; `CN(C)c1ccc(C(=O)Nc2ccn(CCc3ccncc3)n2)cn1`: -12.7%. With `O=C(Nc1ccc(-n2cncn2)nc1)N(CC1CCOC1)C1CC1` (configuration not stated), the cytotoxicity at 10 µM is -9.2%. Then `Cc1nnc2n1CCN(C(=O)c1cnc3c(cnn3CC(C)C)c1)C2`, with -8.72%; and `Cc1ccn(-c2ccc(N3CCN(Cc4ccccn4)CC3)nn2)n1`, with 5.6%.

Take `CN(C)C(CNC(=O)NCCS(C)(=O)=O)c1ccco1` (configuration not stated): the cytotoxicity at 10 µM was 4.41%. With `CC(C)CC(=O)Nc1c(-c2ccc(F)cc2)ncn1C`, the cytotoxicity at 10 µM amounted to 5.87%. Next, `CCSc1ccc(NC(=O)NC(C)c2c(C)nn(C)c2C)cn1` (configuration not stated): -2.6%; `CSCCC(C)NC(=O)N(C)Cc1cc(Cl)cn1C` (configuration not stated): 3.04%. Then `O=C(c1cccc2c1OCO2)N1CCC(N2CCCC2)CC1`, with -2.35%; and `CC(NC(=O)N1CCNC(=O)CC1)c1ccc(OC(F)F)cc1` (configuration not stated), with 11.6%; and `O=C(c1cnns1)N1CCN(Cc2ccc(F)cc2Cl)CC1`, with -127%.

Consider `Cc1ccc(F)c(C(=O)Nc2c(C(N)=O)n[nH]c2C)c1`, for which the cytotoxicity at 10 µM is -0.587%. Next, `CCc1n[nH]c(C2CN(Cc3csc(C4CCCC4)n3)CCO2)n1` (configuration not stated): -14.6%; `N#Cc1ccc(OC2CCN(CC(=O)NCC(F)(F)F)CC2)cc1`: 11.9%. Next, `COCCS(=O)(=O)NCC(C)c1cccc(C)c1` (configuration not stated): 2.03%; `CC(C)C(CCO)NC(=O)Nc1cc(F)ccc1-n1cccn1` (configuration not stated): -4.06%; `CN(CC(N)=O)CC(=O)N(C1=CCCCC1)C1CC1`: -3.85%. Then `CCC1CCCCN1C(=O)c1ccc2[nH]nnc2c1` (configuration not stated), with -10.7%; and `CCOC(C)c1nc(CN2CCC(CNC(C)=O)CC2)cs1` (configuration not stated), with -15%.

On to `CN(C)S(=O)(=O)N1CCCC1CC(=O)c1cccs1` (configuration not stated), for which the cytotoxicity at 10 µM was -9.44%. As for `CN(CC(=O)N1CCN(c2ncccn2)CC1)c1ccc(Cl)cn1`, the cytotoxicity at 10 µM was -9.65%. Next, `CC(C)OCCOCc1cccc(NC(=O)NCc2ccncc2)c1`: -12%; `CCc1noc(C(C)N2CCN(c3ccc(C#N)cc3F)CC2)n1` (configuration not stated): -9.7%. Next, `COc1c(C2CCCN2C(=O)c2ccc(Cl)o2)c(C)nn1C` (configuration not stated): -10.4%; `CCN(CC)CC(=O)NCc1cccnc1-n1cnc2ccccc21`: 1.77%; `CSCC(=O)NC1CC(=O)N(CCc2ccccc2)C1` (configuration not stated): -2.1%. Then `Cc1cc(-c2ccc(C(C)N3CCCCC3)cc2)cnc1N` (configuration not stated), with -3.44%. `COc1ccc(OCc2cc(C(=O)N3CCSCC3)n[nH]2)c(Cl)c1`: the cytotoxicity at 10 µM was -7.51%. Then `CCNc1nc(C)c(C(=O)N(C)Cc2nc(-c3ccncc3)no2)s1`, with 1.41%; and `Cc1ccnc(NCCNC(=O)C2CC3(CCNCC3)CN2C)c1` (configuration not stated), with 2.69%. Then `C[C@@H]1CN(CCOc2ccc(Cl)cc2)CC[C@@]1(O)C1CCOCC1`, with 19.4%.

With `COC(=O)NCC(=O)N1CCC(Oc2cccc(C)c2)CC1`, the cytotoxicity at 10 µM is -0.555%.

With `CC(Oc1ccc(F)cc1F)C(=O)N1CCC2(CC1)CC(=O)N(C)C2` (configuration not stated), the cytotoxicity at 10 µM amounted to 1.63%. For `Cc1ccc(-c2nc(CN3CCOCS3(=O)=O)c(C)o2)cc1`, the cytotoxicity at 10 µM is -0.724%. As to `CCC(CO)N(Cc1cccnc1)Cc1ccc(-c2ccn[nH]2)s1` (configuration not stated), the cytotoxicity at 10 µM was -1.55%. Next, `COc1cccn(CC(=O)N2CCCC3(CCCCC3)C2)c1=O`: -1.29%; `CN(C)CC(C)(C)Cn1cnc(-c2ccccc2)c1-c1ccncc1`: 4.19%; `O=C(C1CCC1)N1CCN(Cc2ccsc2)[C@H]2CS(=O)(=O)C[C@H]21`: -12%. On to `CCC1CN(C(=O)c2ccc(Cl)cc2O)CCN1C(C)C` (configuration not stated), for which the cytotoxicity at 10 µM was -15.5%.

As to `Cc1ncsc1-c1nnc(C2CCN(CC3CCCCC3)CC2)o1`, the cytotoxicity at 10 µM was determined as 1.59%. Next, `Cc1c[nH]nc1C1CCCCN1C(=O)Cn1cc(Cl)cn1` (configuration not stated): 4.11%; `Cc1ccn(CCC(=O)N2CCOC(c3nc(-c4cccs4)no3)C2)n1` (configuration not stated): 7.03%; `CCOCC(O)CN1CCN(C(=O)c2cc(Cl)ccc2F)CC1` (configuration not stated): -6.54%. In the case of `NC(=O)c1cnn2c1NCC(CNCCOc1ccccc1)C2` (configuration not stated), the cytotoxicity at 10 µM was -11.4%. For the compound `Cc1csc(C2CCCN(C(=O)Cn3ccccc3=O)C2)n1` (configuration not stated), the cytotoxicity at 10 µM is -5.68%. `CC(C)Oc1ncccc1CNC(=O)Nc1ccccn1`: the cytotoxicity at 10 µM is -9.41%.

In the case of `c1ccc(-n2cc(CN3CCCC3Cn3cccn3)nn2)cc1` (configuration not stated), the cytotoxicity at 10 µM was 0.207%. Then `Cc1ccc(OCC(=O)NC2CCN(S(C)(=O)=O)CC2)cc1`, with -0.0552%; and `Cc1ccc(CNC(=O)NC(C)Cn2cccn2)cn1` (configuration not stated), with -11.2%; and `COC1CCN(Cc2csc(C(C)C)n2)CC1`, with 3.32%.

As to `Cc1cc(NC(=O)C(C)N2CCN(c3nc(C)cs3)CC2)on1` (configuration not stated), the cytotoxicity at 10 µM is -0.71%. Next, `CN(Cc1cc(-c2ccccc2)no1)CC1CCCN1c1cccnn1` (configuration not stated): -9.09%; `CN(Cc1cccnc1)CC1CCCN1c1cccnn1` (configuration not stated): 0.192%; `FC(F)(F)c1nc(C2CCCNC2)no1` (configuration not stated): 5.25%. Next, `NCCc1cn(Cc2ccccn2)c2ccccc12`: 3.71%; `Cc1ccc([C@]2(O)CC[C@H]3CN(Cc4ccccc4F)C[C@H]32)nc1`: -12.8%. Then `CCN1CCn2c(C)cnc2C12CCN(C(=O)N(C)C)CC2`, with 4.91%; and `CN1CC[C@@H]2[C@@H](CO[C@H]2CNC(=O)c2nccn2C)C1`, with -113%. Consider `c1ccc(CN2CCCn3nnc(CNc4ncccn4)c3C2)nc1`, for which the cytotoxicity at 10 µM is -3.29%. As to `O=C(NC1CCCC1)c1ccc(C2CCCNC2)nc1` (configuration not stated), the cytotoxicity at 10 µM is -13.7%.

For `O=C(C[C@@H]1COC[C@H]2CN(Cc3ccc(F)cc3)C[C@@H]12)N1CCOCC1`, the cytotoxicity at 10 µM was found to be 7.75%. For the compound `CCN1CCn2cc(CNC(=O)c3cnn(C)c3)nc2C1`, the cytotoxicity at 10 µM stood at 8.88%. As to `Fc1cccnc1OC[C@@]12CCO[C@@H]1CCN(CC1CCOCC1)C2`, the cytotoxicity at 10 µM was -14.6%.

Regarding `c1cncc(C2COC3(CCN(CC4CC4)CC3)C2)c1` (configuration not stated), the cytotoxicity at 10 µM is -14.9%. Next, `CNC(=O)[C@@]12CCCN(c3ncccn3)[C@@H]1CN(C)C2`: 12.8%; `CNC(=O)N1CC[C@H]2N(C)CC[C@@]2(C(=O)N2CCOCC2)CC1`: -2.72%; `O=S(=O)(Cc1ccccc1)N1CCCn2cnc(CN3CCCC3)c2C1`: 3.3%.

Regarding `CCOC(=O)c1cnn(C2CCN(C(=O)CC(C)(C)C)CC2)c1N`, the cytotoxicity at 10 µM came to 6.26%.
